Measured values reported in ChEMBL document CHEMBL4732078 (Eur J Med Chem, 2021).
Active and inactive are the calls of the source. The calls are words filed in the database; no cut-off is given here.

Tests used:
SJRH30 = assay: Antiproliferative activity against human Rh30 cells assessed as reduction in cell viability after 72 hrs by sulforhodamine B assay; type: functional, cell-based; conditions: SJRH30, 72 h
In short: (§1)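 SRB assay. Exponentially growing cells seeded at 3000–5000/well, compounds added serially diluted after 24 h, cultured 72 h. Cells fixed with 10% TCA, stained with SRB, dye dissolved in 10 mM Tris-HCl, absorbance read at 560 nm. Inhibition = (ODcontrol − ODtreated)/ODcontrol × 100%. IC50 is the mean of at least three independent tests.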

[1] = target: RAF proto-oncogene serine/threonine-protein kinase (Homo sapiens, UniProt P04049, Y340D/Y341D); assay: Inhibition of human recombinant c-Raf Y340D/Y341D mutant (306 to end residues) using inactive MEK1 as substrate incubated for 40 mins in presence of [gamma33P-ATP] by radiometric scintillation counting analysis
[2] = target: T1, Phosphatidylinositol 4,5-bisphosphate 3-kinase catalytic subunit alpha isoform (Homo sapiens, UniProt P42336); assay: Inhibition of PI3Kalpha in human U87MG cells assessed as reduction in rhIGF1-stimulated AKT phosphorylation at Ser473 treated for 1 hr followed by incubation with IGF1 for 10 mins by western blot analysis; type: cell-based; conditions: U-87 MG, dose 0.01-1 µM, time 70.0 min
In short: (§2)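 U87MG or Rh30 cells held 24 h in serum-free medium, exposed to compound for 1 h, then stimulated with 50 ng/ml IGF-I for 10 min. Lysates blotted for Akt, pAkt T308 and pAkt S473.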

[3] = target: T1, Phosphatidylinositol 4,5-bisphosphate 3-kinase catalytic subunit alpha isoform; assay: Inhibition of PI3Kalpha in human Rh30 cells assessed as reduction in rhIGF1-stimulated AKT phosphorylation at Ser473 treated for 1 hr followed by incubation with IGF1 for 10 mins by western blot analysis; type: cell-based; conditions: dose 0.01-1 µM, time 70.0 min; in short: as §2
T47D = assay: Antiproliferative activity against human T47D cells assessed as reduction in cell viability after 72 hrs by sulforhodamine B assay; type: functional, cell-based; in short: as §1
SK-OV-3 [4] = assay: Antiproliferative activity against human SK-OV-3 cells assessed as reduction in cell viability after 72 hrs by sulforhodamine B assay; type: functional, cell-based; conditions: SK-OV-3, 72 h; in short: as §1
SK-BR-3 = assay: Antiproliferative activity against human SK-BR-3 cells assessed as reduction in cell viability after 72 hrs by sulforhodamine B assay; type: functional, cell-based; conditions: SK-BR-3, 72 h; in short: as §1
ZR-75-1 = assay: Antiproliferative activity against human ZR-75-1 cells assessed as reduction in cell viability after 72 hrs by sulforhodamine B assay; type: functional, cell-based; conditions: ZR-75-1, 72 h; in short: as §1
SK-OV-3 [5] = assay: Antitumor activity against human SK-OV-3 cells xenografted in BALB/cA nude mouse assessed as tumor growth at 5 mg/kg, po administered once a day for 21 days and measured twice per week; type: functional; conditions: dose 5 mg/kg/day; time 21 day
In short: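 Female BALB/cA nude mice, 4–5 weeks old. SKOV-3 xenografts passaged once in vivo, then 1.5 mm³ fragments implanted s.c. in the right flank by trocar. At about 100 mm³ mice were randomized to vehicle or drug given orally once daily. Tumor size and body weight measured twice weekly; V = length × width²/2.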

[6] = Toxicity in BALB/cA nude mouse xenografted with human SK-OV-3 cells assessed as changes in body weight at 5 to 20 mg/kg, po administered once a day for 21 days and measured twice per week; type: organism-based; conditions: in vivo, 504 h, dose 5-20 mg/kg/day, time 21 day
In short: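 Female BALB/cA nude mice, 4–5 weeks old, received s.c. passaged SKOV-3 tumor fragments (1.5 mm³) in the right flank. At about 100 mm³ they were randomized to oral vehicle or compound once daily for 21 days. Body weight was measured individually twice per week.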

[7] = Metabolic stability in human hepatocytes assessed as half life; type: ADME, cell-based, Hepatocyte
[8] = Metabolic stability in cynomolgus monkey hepatocytes assessed as half life; type: ADME, cell-based, Macaca fascicularis, Hepatocyte
[9] = Metabolic stability in Beagle dog hepatocytes assessed as half life; type: ADME, cell-based, Canis lupus familiaris, Hepatocyte
[10] = Metabolic stability in mouse hepatocytes assessed as half life; type: ADME, cell-based, Hepatocyte
[11] = Metabolic stability in Beagle dog hepatocytes assessed as intrinsic clearance; type: ADME, cell-based, Canis lupus familiaris, Hepatocyte; conditions: read-out: CLH
[12] = Metabolic stability in mouse hepatocytes assessed as intrinsic clearance; type: ADME, cell-based, Hepatocyte; conditions: read-out: CLH
[13] = AUC (0 to infinity) in rat at 10 mg/kg, po; type: ADME, organism-based; parameters: route oral, time infinity, dose 10 mg/kg; conditions: in vivo
In short: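 Male rats dosed orally at 10 mg/kg; plasma exposure followed to give AUC0-∞ (i.v. arm at 5 mg/kg run alongside).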

[14] = target: Phosphatidylinositol 4,5-bisphosphate 3-kinase catalytic subunit beta isoform (Homo sapiens) (UniProt P42338); assay: Inhibition of PI3Kbeta (unknown origin) transfected in human Rh30 cells assessed as reduction in AKT phosphorylation at Thr308 residue at 10XIC50 by western blot analysis; type: cell-based
In short: (§3)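 Rh30 cells ectopically expressing membrane-anchored, N-terminally myristoylated, constitutively active p110α, β, γ or δ. Akt phosphorylation assessed by Western blot; lysates made in RIPA buffer, equal protein heated at 95 °C for 10 min in SDS loading buffer.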

[15] = target: Phosphatidylinositol 4,5-bisphosphate 3-kinase catalytic subunit gamma isoform (Homo sapiens) (UniProt P48736); assay: Inhibition of PI3Kgamma (unknown origin) transfected in human Rh30 cells assessed as reduction in AKT phosphorylation at Ser473 residue at 10XIC50 by western blot analysis; type: cell-based; in short: as §3
LoVo = assay: Antiproliferative activity against human LoVo cells assessed as reduction in cell viability after 72 hrs by sulforhodamine B assay; type: functional, cell-based; in short: as §1
Mus musculus = assay: In vivo inhibition of PI3Kalpha in BALB/cA nude mouse xenografted with human SK-OV-3 cells assessed as reduction in AKT phosphorylation at Ser473 residue in tumor at 5 mg/kg, po measured after 4 to 8 hrs by Western blot analysis; type: functional, organism-based; conditions: time 4-8 hrs
In short: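 Nude mice carrying SKOV-3 xenografts of 200 mm³ got a single oral 5 mg/kg dose. Tumors were collected at 0, 2, 4 or 8 h, homogenized, and pAkt S473 probed by Western blot.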

[16] = target: CYP450 (isoform not stated) (Homo sapiens, UniProt P04798+P05177+P05181+P08684+P10632+P10635+P11509+P11712+P13584+P20813+P20815+P20853+P24462+P24903+P33260+P33261+P51589+P78329+P98187+Q02928+Q08477+Q16678+Q16696+Q5TCH4+Q6VVX0+Q7Z449+Q8TAV3+Q96SQ9+Q9HB55); assay: Inhibition of CYP450 (unknown origin); type: ADME, protein assay
[17] = Inhibition of human PI3Kgamma R459Q mutant using PIP2 as substrate in presence of ATP measured after 30 mins by HTRF assay
PI3K p110 beta/p85 alpha = PI3K p110 beta/p85 alpha (Homo sapiens, UniProt P42338); assay: Inhibition of human PI3K p110beta/p85alpha using PIP2 as substrate incubated for 30 mins in presence of ATP measured after 30 mins by HTRF assay
Chain of PI3K p110 beta/p85 alpha (P27986 whole entry): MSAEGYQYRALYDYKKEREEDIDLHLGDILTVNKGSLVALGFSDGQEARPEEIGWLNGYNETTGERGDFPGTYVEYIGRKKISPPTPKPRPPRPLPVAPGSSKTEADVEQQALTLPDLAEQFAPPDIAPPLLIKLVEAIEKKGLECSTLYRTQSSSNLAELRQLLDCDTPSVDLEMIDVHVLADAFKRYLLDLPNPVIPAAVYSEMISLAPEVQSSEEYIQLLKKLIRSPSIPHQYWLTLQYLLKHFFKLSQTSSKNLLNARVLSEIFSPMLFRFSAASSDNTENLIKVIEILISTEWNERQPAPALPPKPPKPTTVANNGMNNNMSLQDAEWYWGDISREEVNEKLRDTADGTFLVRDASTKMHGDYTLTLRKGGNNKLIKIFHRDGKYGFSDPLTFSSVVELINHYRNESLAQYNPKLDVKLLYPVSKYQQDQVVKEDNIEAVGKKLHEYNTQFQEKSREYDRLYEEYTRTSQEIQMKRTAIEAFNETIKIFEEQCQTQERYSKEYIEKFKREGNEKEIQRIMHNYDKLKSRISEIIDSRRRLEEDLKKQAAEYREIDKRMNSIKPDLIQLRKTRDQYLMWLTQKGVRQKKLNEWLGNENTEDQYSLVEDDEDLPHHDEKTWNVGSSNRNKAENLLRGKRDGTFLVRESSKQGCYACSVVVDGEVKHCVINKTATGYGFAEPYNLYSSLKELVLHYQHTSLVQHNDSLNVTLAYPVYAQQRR
Chain of PI3K p110 beta/p85 alpha (P42338 whole entry): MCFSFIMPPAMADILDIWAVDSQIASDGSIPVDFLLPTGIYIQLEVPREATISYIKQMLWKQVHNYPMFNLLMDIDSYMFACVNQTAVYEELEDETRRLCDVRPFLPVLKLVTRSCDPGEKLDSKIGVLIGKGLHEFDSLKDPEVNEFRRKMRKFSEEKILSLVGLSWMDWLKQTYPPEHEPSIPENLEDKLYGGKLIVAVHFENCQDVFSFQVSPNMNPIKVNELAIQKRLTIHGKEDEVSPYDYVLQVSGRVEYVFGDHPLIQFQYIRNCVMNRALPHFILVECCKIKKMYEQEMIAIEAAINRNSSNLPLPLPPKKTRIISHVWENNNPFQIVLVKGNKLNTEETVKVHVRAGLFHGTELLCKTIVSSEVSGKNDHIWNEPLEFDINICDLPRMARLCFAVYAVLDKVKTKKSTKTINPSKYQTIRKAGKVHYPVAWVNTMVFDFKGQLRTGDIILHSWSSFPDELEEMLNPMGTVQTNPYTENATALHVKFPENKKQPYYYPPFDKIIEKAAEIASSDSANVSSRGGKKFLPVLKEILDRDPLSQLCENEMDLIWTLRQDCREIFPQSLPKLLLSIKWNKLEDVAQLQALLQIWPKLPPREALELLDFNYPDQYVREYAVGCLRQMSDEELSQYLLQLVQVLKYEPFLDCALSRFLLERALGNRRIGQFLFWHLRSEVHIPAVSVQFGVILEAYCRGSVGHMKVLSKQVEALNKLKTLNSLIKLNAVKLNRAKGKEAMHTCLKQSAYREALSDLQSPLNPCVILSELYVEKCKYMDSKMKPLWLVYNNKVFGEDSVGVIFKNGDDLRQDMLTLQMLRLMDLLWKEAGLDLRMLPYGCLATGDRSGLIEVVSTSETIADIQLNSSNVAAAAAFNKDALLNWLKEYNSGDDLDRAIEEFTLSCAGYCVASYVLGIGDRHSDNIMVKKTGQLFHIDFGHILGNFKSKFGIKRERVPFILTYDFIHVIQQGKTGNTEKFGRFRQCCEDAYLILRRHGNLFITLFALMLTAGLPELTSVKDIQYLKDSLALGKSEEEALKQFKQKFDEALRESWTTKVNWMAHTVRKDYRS

T1 sequence (P42336 whole entry, canonical isoform): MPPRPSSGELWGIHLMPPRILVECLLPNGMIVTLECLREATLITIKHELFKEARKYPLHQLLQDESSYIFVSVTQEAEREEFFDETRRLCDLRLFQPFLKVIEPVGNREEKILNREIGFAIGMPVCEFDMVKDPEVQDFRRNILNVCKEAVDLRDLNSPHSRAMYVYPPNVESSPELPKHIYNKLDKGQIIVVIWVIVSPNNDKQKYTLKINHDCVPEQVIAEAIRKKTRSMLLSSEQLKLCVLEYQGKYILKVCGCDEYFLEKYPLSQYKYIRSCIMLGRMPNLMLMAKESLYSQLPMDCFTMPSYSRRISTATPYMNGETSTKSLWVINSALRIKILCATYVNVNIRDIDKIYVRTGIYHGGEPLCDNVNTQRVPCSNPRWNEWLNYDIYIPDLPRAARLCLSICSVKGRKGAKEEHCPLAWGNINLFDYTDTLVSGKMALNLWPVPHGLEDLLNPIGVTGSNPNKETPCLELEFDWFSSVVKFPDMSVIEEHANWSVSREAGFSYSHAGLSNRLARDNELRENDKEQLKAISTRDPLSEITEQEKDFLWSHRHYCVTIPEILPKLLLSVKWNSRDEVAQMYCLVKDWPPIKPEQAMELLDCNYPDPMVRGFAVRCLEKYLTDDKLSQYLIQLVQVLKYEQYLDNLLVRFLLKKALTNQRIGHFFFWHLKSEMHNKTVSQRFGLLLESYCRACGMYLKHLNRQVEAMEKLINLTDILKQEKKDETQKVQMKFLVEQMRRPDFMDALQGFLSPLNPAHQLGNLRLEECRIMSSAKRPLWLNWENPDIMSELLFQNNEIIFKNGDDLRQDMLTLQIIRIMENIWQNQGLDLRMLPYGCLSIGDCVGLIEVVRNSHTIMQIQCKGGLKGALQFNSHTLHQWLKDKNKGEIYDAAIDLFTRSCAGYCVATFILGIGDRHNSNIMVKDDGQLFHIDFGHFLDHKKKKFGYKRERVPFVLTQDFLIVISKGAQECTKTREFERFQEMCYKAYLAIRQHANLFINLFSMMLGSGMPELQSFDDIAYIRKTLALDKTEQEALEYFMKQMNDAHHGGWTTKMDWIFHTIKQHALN
Chain of RAF proto-oncogene serine/threonine-protein kinase (P04049 whole entry Y340D/Y341D, canonical isoform): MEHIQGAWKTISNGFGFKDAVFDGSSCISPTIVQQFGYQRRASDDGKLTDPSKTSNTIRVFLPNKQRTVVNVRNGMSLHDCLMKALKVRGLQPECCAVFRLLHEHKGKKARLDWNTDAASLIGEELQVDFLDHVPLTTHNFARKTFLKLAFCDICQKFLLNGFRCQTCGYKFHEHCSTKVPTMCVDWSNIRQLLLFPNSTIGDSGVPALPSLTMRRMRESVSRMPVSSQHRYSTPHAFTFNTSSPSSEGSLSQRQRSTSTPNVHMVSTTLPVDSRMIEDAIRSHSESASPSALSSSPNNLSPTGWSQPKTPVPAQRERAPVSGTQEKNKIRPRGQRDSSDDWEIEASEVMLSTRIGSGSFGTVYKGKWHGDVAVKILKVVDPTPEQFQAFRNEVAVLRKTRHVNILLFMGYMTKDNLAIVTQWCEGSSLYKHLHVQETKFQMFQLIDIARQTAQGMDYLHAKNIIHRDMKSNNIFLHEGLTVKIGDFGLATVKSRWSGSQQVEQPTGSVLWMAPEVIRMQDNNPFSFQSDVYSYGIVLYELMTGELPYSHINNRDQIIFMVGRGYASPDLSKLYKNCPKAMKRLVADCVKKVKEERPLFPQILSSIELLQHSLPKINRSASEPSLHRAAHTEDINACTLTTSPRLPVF
Chain of Phosphatidylinositol 4,5-bisphosphate 3-kinase catalytic subunit beta isoform (Homo sapiens) (P42338 whole entry, looked up, canonical isoform): as the sequence (P42338 whole entry) above
Chain of Phosphatidylinositol 4,5-bisphosphate 3-kinase catalytic subunit gamma isoform (Homo sapiens) (P48736 whole entry, looked up, canonical isoform): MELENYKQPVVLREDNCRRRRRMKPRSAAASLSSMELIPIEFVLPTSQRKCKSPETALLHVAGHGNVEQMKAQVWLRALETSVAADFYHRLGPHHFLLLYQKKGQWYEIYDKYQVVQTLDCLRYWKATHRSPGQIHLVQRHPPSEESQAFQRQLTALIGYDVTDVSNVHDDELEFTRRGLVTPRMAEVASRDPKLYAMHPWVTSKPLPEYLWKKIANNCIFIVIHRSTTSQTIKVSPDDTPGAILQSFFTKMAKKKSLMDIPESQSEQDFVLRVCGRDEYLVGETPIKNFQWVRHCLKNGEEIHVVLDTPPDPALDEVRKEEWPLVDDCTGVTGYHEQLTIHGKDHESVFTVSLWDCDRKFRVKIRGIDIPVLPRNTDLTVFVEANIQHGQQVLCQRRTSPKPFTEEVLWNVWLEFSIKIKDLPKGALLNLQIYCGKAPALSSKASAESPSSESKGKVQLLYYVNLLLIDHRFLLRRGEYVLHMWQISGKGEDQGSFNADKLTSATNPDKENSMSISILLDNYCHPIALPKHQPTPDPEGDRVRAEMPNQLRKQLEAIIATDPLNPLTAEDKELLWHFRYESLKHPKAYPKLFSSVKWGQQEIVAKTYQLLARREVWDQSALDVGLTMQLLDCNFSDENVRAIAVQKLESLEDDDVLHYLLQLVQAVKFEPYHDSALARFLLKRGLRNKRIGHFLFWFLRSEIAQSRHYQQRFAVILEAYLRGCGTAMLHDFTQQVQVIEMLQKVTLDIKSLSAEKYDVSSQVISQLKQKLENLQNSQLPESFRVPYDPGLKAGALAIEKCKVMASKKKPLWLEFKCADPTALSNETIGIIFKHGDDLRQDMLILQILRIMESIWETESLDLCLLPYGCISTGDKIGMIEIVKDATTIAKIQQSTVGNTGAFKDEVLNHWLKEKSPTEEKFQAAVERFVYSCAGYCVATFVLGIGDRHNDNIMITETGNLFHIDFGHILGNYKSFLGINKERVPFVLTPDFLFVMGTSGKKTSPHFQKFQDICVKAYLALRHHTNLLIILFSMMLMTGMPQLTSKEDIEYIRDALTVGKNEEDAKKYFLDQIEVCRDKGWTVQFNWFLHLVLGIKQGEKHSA

IC50 [1]: 1 µM | inhibition [2]: Dose-dependent effect | inhibition [3]: Dose-dependent effect | IC50 (T47D): < 1 µM | IC50 (SK-OV-3 [4]): < 1 µM | IC50 (SK-BR-3): < 1 µM | half-life [7]: 6.79 h | half-life [8]: 0.717 h | half-life [9]: 1.46 h | half-life [10]: 1.56 h | CLint scaled [11]: 39.5 mL/min/kg | CLint scaled [12]: 21.6 mL/min/kg | AUC(0-inf) [13]: 2750 ng·h/mL | inhibition [14]: Active | inhibition [15]: Active | IC50 (LoVo): < 1 µM | IC50 [16]: > 30 µM | IC50 [17]: 0.225 µM | IC50 (PI3K p110 beta/p85 alpha): 0.598 µM
SMILES: COC(=O)Nc1cc(C(F)(F)F)c(-c2nc(N3CCOCC3)c3cc(CN4CCN(S(C)(=O)=O)CC4)cn3n2)cn1 [RISOVALISIB]
IC50 (SJRH30): 1.03 µM | IC50 (ZR-75-1): < 1 µM | Activity (SK-OV-3 [5]): 67.4% | Activity [6]: Non-Toxic | inhibition (Mus musculus): inactive
